Tests used:
Cavia porcellus [1] = species on record: Cavia porcellus; assay: Dissociation constant [100(nM)] in myenteric plexus-longitudinal muscle of guinea pig small intestine using the cannabinoid receptor agonist.; assay type: functional, organism-based
Summary of the method: (§1)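 Guinea pig small intestine myenteric plexus-longitudinal muscle. Antagonist tested at the stated concentration against WIN55,212-2 inhibition of electrically evoked contractions. Drugs mixed with two parts Tween 80 by weight and dispersed in saline; Tween 80 served as the reference. Dose ratio from a symmetrical (2+2) dose parallel line assay on the steepest part of the curve. Kd = B/(x−1).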

Mus musculus [2] = species on record: Mus musculus; assay: Dissociation constant [31.6(nM)] in mouse isolated vas deferens using the cannabinoid receptor agonist.; assay type: functional, organism-based
Summary of the method: (§2)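 Mouse isolated vas deferens. Antagonist tested at the stated concentration against WIN55,212-2 inhibition of electrically evoked contractions. Drugs dispersed in saline with two parts Tween 80 by weight, with Tween 80 as the reference. Dose ratio (95% confidence limits) from a symmetrical 2+2 dose parallel line assay. Kd from (x−1) = B/Kd.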

Cannabinoid receptor 1 = Cannabinoid receptor 1 (Rattus norvegicus, UniProt P20272); assay: Binding affinity against Cannabinoid receptor 1 in rat forebrain
Mus musculus [3] = species on record: Mus musculus; assay: Dissociation constant [1000(nM)] in mouse isolated vas deferens using the cannabinoid receptor agonist.; assay type: functional, organism-based; summary of the method: as §2
Cannabinoid receptor 2 = Cannabinoid receptor 2 (Mus musculus, UniProt P47936); assay: Binding affinity against Cannabinoid receptor 2 in mouse spleen; assay type: tissue-based
Summary of the method: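 Membranes from frozen mouse spleen (CB2), about 50 μg, prepared in silanized tubes. Incubated 1 h at 30 °C in TME with 0.1% fatty-acid-free BSA, 0.8 nM [3H]2 and varying ligand concentrations. Filtration, four ice-cold washes with buffer containing 0.5% BSA, then scintillation counting. Nonspecific binding defined with 100 nM 2. Three independent experiments in duplicate, normalized to specific binding; 95% confidence limits.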

[4] = system: Cannabinoid receptor CB1 (Rattus norvegicus) and CB2 (Mus musculus); assay: Ratio of the binding affinities against rat CB1 to that of mouse CB2; activity value is 1:2.7
Cavia porcellus [5] = species on record: Cavia porcellus; assay: Dissociation constant [1000(nM)] in myenteric plexus-longitudinal muscle of guinea pig small intestine using the cannabinoid receptor agonist.; assay type: functional, organism-based; summary of the method: as §1
Mus musculus [6] = species on record: Mus musculus; assay: Dissociation constant [316(nM)] in mouse isolated vas deferens using the cannabinoid receptor agonist.; assay type: functional, organism-based; summary of the method: as §2
[7] = target: T1, Cannabinoid receptor (Homo sapiens) (UniProt P34972+P21554); assay: Ratio of the binding affinities against rat CB1 to that of mouse CB2; activity value is 1:85; assay type: protein assay
[8] = target: T1, Cannabinoid receptor (Homo sapiens); assay: Ratio of the binding affinities against rat CB1 to that of mouse CB2; activity value is 1:7.2; assay type: protein assay
[9] = system: Cannabinoid receptor CB1 (Rattus norvegicus) and CB2 (Mus musculus); assay: Ratio of the binding affinities against rat CB1 to that of mouse CB2; activity value is 1:37
[10] = target: T1, Cannabinoid receptor (Homo sapiens); assay: Ratio of the binding affinities against rat CB1 to that of mouse CB2; activity value is 1:17; assay type: protein assay

Sequence of Cannabinoid receptor 1 (P20272 whole entry): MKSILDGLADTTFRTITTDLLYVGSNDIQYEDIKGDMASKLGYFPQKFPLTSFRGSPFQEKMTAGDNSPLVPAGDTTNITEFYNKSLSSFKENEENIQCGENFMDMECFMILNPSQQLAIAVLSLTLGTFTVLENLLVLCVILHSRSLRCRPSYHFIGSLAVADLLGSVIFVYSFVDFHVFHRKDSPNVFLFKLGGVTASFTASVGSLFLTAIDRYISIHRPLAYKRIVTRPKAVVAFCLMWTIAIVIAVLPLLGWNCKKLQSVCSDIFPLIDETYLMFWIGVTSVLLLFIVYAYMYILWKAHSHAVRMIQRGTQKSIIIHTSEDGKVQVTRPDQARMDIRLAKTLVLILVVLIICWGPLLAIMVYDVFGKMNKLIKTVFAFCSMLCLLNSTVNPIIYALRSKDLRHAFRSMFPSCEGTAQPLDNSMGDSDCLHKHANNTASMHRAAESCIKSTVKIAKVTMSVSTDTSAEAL
Sequence of Cannabinoid receptor 2 (P47936 whole entry): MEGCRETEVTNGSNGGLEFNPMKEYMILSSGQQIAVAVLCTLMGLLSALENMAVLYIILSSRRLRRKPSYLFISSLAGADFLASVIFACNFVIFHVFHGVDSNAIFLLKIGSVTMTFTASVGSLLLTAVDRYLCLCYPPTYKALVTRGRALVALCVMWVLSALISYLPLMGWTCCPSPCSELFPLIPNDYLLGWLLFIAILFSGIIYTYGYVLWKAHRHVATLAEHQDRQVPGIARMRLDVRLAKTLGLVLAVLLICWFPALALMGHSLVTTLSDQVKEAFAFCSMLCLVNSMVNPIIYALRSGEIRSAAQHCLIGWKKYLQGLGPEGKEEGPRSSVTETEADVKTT
T1 sequence (P21554 whole entry, looked up): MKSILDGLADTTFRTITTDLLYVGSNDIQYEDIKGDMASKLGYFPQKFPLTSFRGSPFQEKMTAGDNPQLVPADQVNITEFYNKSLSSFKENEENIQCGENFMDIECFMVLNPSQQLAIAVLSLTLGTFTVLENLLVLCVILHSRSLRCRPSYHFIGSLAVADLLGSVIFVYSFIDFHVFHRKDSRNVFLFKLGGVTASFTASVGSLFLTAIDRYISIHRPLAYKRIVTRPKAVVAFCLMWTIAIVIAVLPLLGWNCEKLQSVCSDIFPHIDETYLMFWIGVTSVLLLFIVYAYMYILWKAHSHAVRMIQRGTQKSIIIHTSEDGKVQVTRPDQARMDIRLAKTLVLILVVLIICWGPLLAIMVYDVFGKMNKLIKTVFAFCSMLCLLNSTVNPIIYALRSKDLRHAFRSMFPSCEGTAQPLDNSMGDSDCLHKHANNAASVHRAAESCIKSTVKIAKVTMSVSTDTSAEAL
T1 sequence (P34972 whole entry, looked up): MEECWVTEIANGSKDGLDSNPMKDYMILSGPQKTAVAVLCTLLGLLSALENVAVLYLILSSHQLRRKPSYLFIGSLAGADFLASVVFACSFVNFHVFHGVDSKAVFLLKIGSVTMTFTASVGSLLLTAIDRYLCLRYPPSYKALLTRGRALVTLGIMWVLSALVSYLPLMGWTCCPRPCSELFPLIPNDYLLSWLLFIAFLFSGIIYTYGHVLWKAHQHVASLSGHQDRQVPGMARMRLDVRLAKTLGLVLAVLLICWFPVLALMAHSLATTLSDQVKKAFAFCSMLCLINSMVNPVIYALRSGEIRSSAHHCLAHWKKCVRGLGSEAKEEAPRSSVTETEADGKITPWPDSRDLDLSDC

| Structure (SMILES) | Ki (Cannabinoid receptor 1) | Ki (Cannabinoid receptor 2) | Kd (Cavia porcellus [5]) | further results |
| --- | --- | --- | --- | --- |
| Cc1c(C(=O)NN2CCCCC2)nn(-c2ccc(Cl)cc2Cl)c1-c1ccc(I)cc1 | – | – | – | Kd (Cavia porcellus [1]): 0.22 nM; Kd (Mus musculus [2]): 0.5 nM |
| Cc1c(C(=O)NN2CCCCC2)nn(-c2ccc(Cl)cc2Cl)c1-c1ccccc1N | 346 nM | 931 nM | – | Kd (Cavia porcellus [1]): 11.2 nM; Kd (Mus musculus [3]): 118 nM; Ratio [4]: 2.7 |
| Cc1c(C(=O)NN2CCCCC2)nn(-c2ccc(Cl)cc2Cl)c1-c1ccccc1I | 53.8 nM | 577 nM | 5.87 nM | Kd (Mus musculus [2]): 7.83 nM |
| Cc1c(C(=O)NN2CCCCC2)nn(-c2ccc(Cl)cc2)c1-c1ccc(Cl)cc1 | – | 836 nM | – | – |
| Cc1c(C(=O)NCCO)nn(-c2ccc(Cl)cc2Cl)c1-c1ccc(Br)cc1 | 1120 nM | 19000 nM | – | – |
| Cc1c(C(=O)NC2CCCCC2)nn(-c2ccc(Cl)cc2Cl)c1-c1ccc(Br)cc1 | 11.7 nM | 1010 nM | – | Ratio [8]: 87 |
| Cc1c(C(=O)N(C)C2CCCCC2)nn(-c2ccc(Cl)cc2Cl)c1-c1ccc(Br)cc1 | 76.7 nM | 1260 nM | – | – |
| Cc1c(C(=O)NN2CCCCC2)nn(-c2ccc(Cl)cc2Cl)c1-c1ccc([N+](=O)[O-])cc1 | 57.5 nM | 252 nM | 2.9 nM | Kd (Mus musculus [6]): 5.31 nM |
| Cc1c(C(=O)Nc2ccccc2)nn(-c2ccc(Cl)cc2Cl)c1-c1ccc(Br)cc1 | 31.1 nM | 6750 nM | – | Ratio [10]: 217 |
| Cc1c(C(=O)NN2CCOCC2)nn(-c2ccc(Cl)cc2Cl)c1-c1ccc(Br)cc1 | 53.9 nM | 2450 nM | – | – |
| CCc1c(C)c(C(=O)NN2CCCCC2)nn1-c1ccc(Cl)cc1Cl | 183 nM | 744 nM | – | – |
| Cc1c(C(=O)N2CCN(C)CC2)nn(-c2ccc(Cl)cc2Cl)c1-c1ccc(Br)cc1 | 326 nM | 2340 nM | 12.3 nM | Kd (Mus musculus [3]): 325 nM |
| Cc1c(C(=O)NN2CCCCC2)nn(-c2ccc(Cl)cc2Cl)c1-c1ccccc1[N+](=O)[O-] | 255 nM | 691 nM | 5.96 nM | Kd (Mus musculus [6]): 25.4 nM; Ratio [4]: 2.7 |
| Cc1c(C(=O)NN2CCCCC2)nn(-c2ccc(Cl)cc2Cl)c1-c1ccc(Cl)cc1 [RIMONABANT] | – | – | – | Kd (Cavia porcellus [1]): 0.25 nM; Kd (Mus musculus [2]): 1.98 nM |

Second part, led by results:

| Ki (Cannabinoid receptor 1) | Ki (Cannabinoid receptor 2) | Kd (Cavia porcellus [5]) | Structure (SMILES) | further results |
| --- | --- | --- | --- | --- |
| 81.5 nM | 958 nM | – | Cc1c(C(=O)NN2CCCCC2)nn(-c2ccc(Cl)cc2Cl)c1-c1ccc(N)cc1 | Kd (Cavia porcellus [1]): 2.63 nM; Kd (Mus musculus [6]): 42.6 nM |
| 16.8 nM | 1430 nM | – | Cc1c(C(=O)NN2CCCCC2)nn(-c2ccc(Cl)cc2Cl)c1-c1ccc(Br)cc1 | Kd (Cavia porcellus [1]): 0.32 nM; Kd (Mus musculus [2]): 2.64 nM; Ratio [7]: 85 |
| 125 nM | 4580 nM | 4.72 nM | Cc1c(C(=O)N2CCCCC2)nn(-c2ccc(Cl)cc2Cl)c1-c1ccc(Br)cc1 | Ratio [9]: 37; Kd (Mus musculus [3]): 172 nM |
| 7.85 nM | 215 nM | 0.38 nM | Cc1c(C(=O)NN2CCCCCC2)nn(-c2ccc(Cl)cc2Cl)c1-c1ccc(Br)cc1 | Kd (Mus musculus [6]): 6.8 nM; Ratio [7]: 28 |
| – | 217 nM | 7 nM | Cc1c(C(=O)NN2CCCCC2)nn(-c2ccc(Cl)cc2Cl)c1-c1ccccc1 | Kd (Mus musculus [6]): 28 nM |
